The values below come from ChEMBL document CHEMBL4619808, “Tailoring the Physicochemical Properties of Antimicrobial Peptides onto a Thiazole-Based γ-Peptide Foldamer” (J Med Chem, 2020).

Structures are written as SMILES. Converted amounts (≈) assume the structure as drawn. The source made the active and inactive calls. The calls are words filed in the database; no cut-off is given here.

Data set [1] has as its system Escherichia coli. Briefly: Induction of membrane depolarization in Escherichia coli ATCC 8739 incubated for 2 hrs by [DiSC3(5)] probe based fluorescence assay. The data set is classed as functional, organism-based. The procedure, abridged: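 E. coli ATCC8739 grown 2 h at 37°C in Mueller-Hinton broth, washed and resuspended in 20 mM glucose/5 mM HEPES pH 7.2 to OD600 0.05. DiSC3(5) added at 0.6 µM final and preincubated at 37°C until fluorescence stabilized. Compound added at 0.19–12.5 µM final; fluorescence (ex 620, em 670 nm) followed over 30 min. Duplicate, three independent experiments.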

In data set [2] the test system is Escherichia coli. As to the kind of experiment: Antimicrobial activity against Escherichia coli ATCC 8739 assessed as induction of blisters and protruding vesicles on cell surface at 1 to 8 times MIC incubated for 60 mins by surface electron microscopy. The data set is classed as functional, organism-based.
In data set [3] the test system is Escherichia coli. As to the kind of experiment: Antimicrobial activity against Escherichia coli ATCC 8739 assessed as induction of spherical elements around bacteria at 1 to 8 times MIC incubated for 60 mins by surface electron microscopy. The data set is classed as functional, organism-based.
In data set [4] the test system is Escherichia coli. As to the kind of experiment: Antimicrobial activity against Escherichia coli ATCC 8739 assessed as increase in region of cellular aggregation at 1 to 8 times MIC incubated for 60 mins by surface electron microscopy. The data set is classed as functional, organism-based.
The subject of data set [5] is Bacillus subtilis. Briefly: Antimicrobial activity against Bacillus subtilis ATCC 6633 assessed as inhibition of microbial growth incubated for 24 hrs. The data set is classed as functional. Conditions: ATCC 6633, 24 h. In outline: (§1)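 Broth microdilution. Strains grown overnight on TSA at 37°C, suspended to 10⁸ CFU/mL in Tryptone-Sel, then diluted to 10⁶ CFU/mL in double-strength Mueller-Hinton broth. Two-fold serial dilutions in sterile water (pH 7.4–7.7) mixed 1:1 with inoculum. Incubation 24 h at 37°C. MIC is the lowest concentration inhibiting growth. Duplicate wells, three independent experiments.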

The test system of data set [6] is Staphylococcus aureus. Briefly: Antimicrobial activity against Staphylococcus aureus ATCC 6538 assessed as inhibition of microbial growth incubated for 24 hrs. The data set is classed as functional. Conditions: ATCC 6538, 24 h. In outline: as §1
For data set [7], the system named is Enterococcus faecalis. As to the kind of experiment: Antimicrobial activity against Enterococcus faecalis ATCC 29121 assessed as inhibition of microbial growth incubated for 24 hrs. The data set is classed as functional. Particulars: ATCC 29121, 24 h. The procedure, abridged: as §1
Data set [8] has as its system Escherichia coli. As to the kind of experiment: Antimicrobial activity against Escherichia coli ATCC 8739 assessed as inhibition of microbial growth incubated for 24 hrs. The data set is classed as functional. Conditions: ATCC 8739, 24 h. The procedure, abridged:
as §1

Data set [9] deals with Pseudomonas aeruginosa. As to the kind of experiment: Antimicrobial activity against Pseudomonas aeruginosa ATCC 9027 assessed as inhibition of microbial growth incubated for 24 hrs. The data set is classed as functional. Conditions: ATCC 9027, 24 h. The procedure, abridged:
as §1

Data set [10] deals with Candida albicans. As to the kind of experiment: Antimicrobial activity against Candida albicans ATCC 10231 assessed as inhibition of microbial growth incubated for 48 hrs. The data set is classed as functional. Particulars: ATCC 10231, 48 h. In outline:
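C. albicans grown 48 h on Sabouraud at 20–25°C, suspended to 10⁸ CFU/mL, then diluted to 10⁶ CFU/mL in double-strength Mueller-Hinton broth. Two-fold serial dilutions in water (pH 7.4–7.7) mixed 1:1 with inoculum. Incubation 48 h at 25°C. MIC is the lowest concentration inhibiting growth. Duplicate wells, three independent experiments.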

Data set [11] can be described thus: Hemolytic activity in human RBC assessed as induction of hemolysis incubated for 1 hr. Particulars: red blood cells (erythrocytes), read-out: HD50. The data set is classed as cell-based, Erythrocyte. In outline: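 Human RBCs washed in PBS and used at 5% packed cell volume, mixed 1:1 with two-fold serial dilutions in PBS (pH 7.4–7.7). Incubation 1 h at 37°C, then centrifugation at 1500g for 10 min at 5°C. Supernatant absorbance read at 490 nm against PBS (0%) and 1% SDS/Tris (100%) controls. HC50 from three independent experiments, double duplicate.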

The subject of data set [12] is Bacillus subtilis. Briefly: Microbicidal activity against Bacillus subtilis ATCC 6633 assessed as inhibition of colony growth incubated for 24 hrs followed by replating and further incubated for 24 hrs. The data set is classed as functional. Particulars: ATCC 6633, 24 h.
Data set [13] has as its system Staphylococcus aureus. As to the kind of experiment: Microbicidal activity against Staphylococcus aureus ATCC 6538 assessed as inhibition of colony growth incubated for 24 hrs followed by replating and further incubated for 24 hrs. The data set is classed as functional. Particulars: ATCC 6538, 24 h.
Data set [14] concerns Enterococcus faecalis. Briefly: Microbicidal activity against Enterococcus faecalis ATCC 29121 assessed as inhibition of colony growth incubated for 24 hrs followed by replating and further incubated for 24 hrs. Particulars: ATCC 29121, 24 h. The data set is classed as functional.
In data set [15] the test system is Escherichia coli. Briefly: Microbicidal activity against Escherichia coli ATCC 8739 assessed as inhibition of colony growth incubated for 24 hrs followed by replating and further incubated for 24 hrs. The data set is classed as functional. Conditions: ATCC 8739, 24 h.
Data set [16] has as its system Pseudomonas aeruginosa. As to the kind of experiment: Microbicidal activity against Pseudomonas aeruginosa ATCC 9027 assessed as inhibition of colony growth incubated for 24 hrs followed by replating and further incubated for 24 hrs. The data set is classed as functional. Conditions: ATCC 9027, 24 h.
Data set [17] concerns Candida albicans. As to the kind of experiment: Microbicidal activity against Candida albicans ATCC 10231 assessed as inhibition of colony growth incubated for 48 hrs followed by replating and further incubated for 48 hrs. Particulars: ATCC 10231, 48 h. The data set is classed as functional.
In data set [18] the test system is Escherichia coli. Briefly: Antimicrobial activity against Escherichia coli ATCC 8739 assessed as reduction in viable bacterial cell count at 1 times MIC incubated up to 120 mins by time kill assay relative to control. The data set is classed as functional.
The test system of data set [19] is Escherichia coli. Briefly: Antimicrobial activity against Escherichia coli ATCC 8739 assessed as reduction in viable bacterial cell count at 8 times MIC incubated up to 120 mins by time kill assay relative to control. The data set is classed as functional.
In data set [20] the test system is Escherichia coli. As to the kind of experiment: Antimicrobial activity against Escherichia coli ATCC 8739 assessed as reduction in viable bacterial cell count at 4 to 8 times MIC incubated for 40 to 60 mins by time kill assay relative to control. The data set is classed as functional, organism-based.
In data set [21] the test system is Escherichia coli. Briefly: Antimicrobial activity against Escherichia coli ATCC 8739 assessed as effect on bacterial morphology by measuring bacterial length at 1 to 8 times MIC incubated for 60 mins by surface electron microscopy (reference value: 2 micrometer). The data set is classed as functional.
Data set [22] has as its system Escherichia coli. As to the kind of experiment: Antimicrobial activity against Escherichia coli ATCC 8739 assessed as inhibition of microbial growth measured after 8 passes in presence of sublethal compound concentration concentrations. The data set is classed as functional.

One may read the MIC as the lowest concentration that inhibits growth of the organism. With `CC(=O)N[C@@H](CCCNC(=N)N)c1nc(C)sc1C(=O)N[C@@H](C)c1nc(CCCNC(=N)N)sc1C(=O)N[C@@H](C)c1nc(C)sc1C(=O)N[C@@H](CCCNC(=N)N)c1nc(C)sc1C(=O)N[C@@H](C)c1nc(CCCNC(=N)N)sc1C(=O)N[C@@H](C)c1nc(C)sc1C(=O)N[C@@H](CCCNC(=N)N)c1nc(C)sc1C(=O)N[C@@H](C)c1nc(CCCNC(=N)N)sc1C(=O)N[C@@H](C)c1nc(C)sc1C(=O)N[C@@H](CCCNC(=N)N)c1nc(C)sc1C(=O)N[C@@H](C)c1nc(CCCNC(=N)N)sc1C(=O)N[C@@H](C)c1nc(C)sc1C(N)=O`, the Activity result with Escherichia coli [1] was “Dose-dependent effect”; in the data set with Escherichia coli [3], “Dose-dependent effect”; with Escherichia coli [18], 0.95 log10CFU/ml; in the data set on Escherichia coli [19] it was 4.73 log10CFU/ml; in the data set on Escherichia coli [21] it was 1.3 um. The result in the data set on Escherichia coli [2], with Escherichia coli [4] and in the data set with Escherichia coli [20] was Active. Also, the MIC came to 0.6 µM with Bacillus subtilis [5]; 3.1 µM in the data set with Staphylococcus aureus [6]; 20.8 µM in the data set on Enterococcus faecalis [7]; 1.8 µM with Escherichia coli [8]; 4.2 µM with Pseudomonas aeruginosa [9]; 6.2 µM in the data set with Candida albicans [10]. In addition, the HC50 at 1 h in data set [11] was over 100 µM. The MBC in the data set with Bacillus subtilis [12] is 0.8 µM (≈ 2.21 µg/mL); with Staphylococcus aureus [13], 7.8 µM (≈ 21.5 µg/mL); with Enterococcus faecalis [14], 25 µM (≈ 69 µg/mL); with Escherichia coli [15] it was 2.3 µM (≈ 6.34 µg/mL); in the data set on Pseudomonas aeruginosa [16] it was 4.7 µM (≈ 13 µg/mL); in the data set with Candida albicans [17], 6.2 µM (≈ 17.1 µg/mL). Besides, the MIC entry in the data set on Escherichia coli [22] was “Active”.
For the compound `CO/N=C(\C(=O)N[C@@H]1C(=O)N2C(C(=O)O)=C(COC(C)=O)CS[C@H]12)c1csc(N)n1` [CEFOTAXIME], the MIC with Escherichia coli [8] is under 0.05 µg/mL; in the data set on Escherichia coli [22], 0.8 µg/mL.
